According to paper PMC7237957 (European Heart Journal Cardiovascular Imaging, 2019):
Where two headings read alike, the source gives them in different places.

Columns and labels:
Type in all cases: binding
Factor XIIIa = biological target: T1, Factor XIIIa (Homo sapiens, UniProt P00488); settings: co-infusion of iodoacetamide 10 mg/mL, n = 10
T1 sequence (P00488 39-732 limits assumed): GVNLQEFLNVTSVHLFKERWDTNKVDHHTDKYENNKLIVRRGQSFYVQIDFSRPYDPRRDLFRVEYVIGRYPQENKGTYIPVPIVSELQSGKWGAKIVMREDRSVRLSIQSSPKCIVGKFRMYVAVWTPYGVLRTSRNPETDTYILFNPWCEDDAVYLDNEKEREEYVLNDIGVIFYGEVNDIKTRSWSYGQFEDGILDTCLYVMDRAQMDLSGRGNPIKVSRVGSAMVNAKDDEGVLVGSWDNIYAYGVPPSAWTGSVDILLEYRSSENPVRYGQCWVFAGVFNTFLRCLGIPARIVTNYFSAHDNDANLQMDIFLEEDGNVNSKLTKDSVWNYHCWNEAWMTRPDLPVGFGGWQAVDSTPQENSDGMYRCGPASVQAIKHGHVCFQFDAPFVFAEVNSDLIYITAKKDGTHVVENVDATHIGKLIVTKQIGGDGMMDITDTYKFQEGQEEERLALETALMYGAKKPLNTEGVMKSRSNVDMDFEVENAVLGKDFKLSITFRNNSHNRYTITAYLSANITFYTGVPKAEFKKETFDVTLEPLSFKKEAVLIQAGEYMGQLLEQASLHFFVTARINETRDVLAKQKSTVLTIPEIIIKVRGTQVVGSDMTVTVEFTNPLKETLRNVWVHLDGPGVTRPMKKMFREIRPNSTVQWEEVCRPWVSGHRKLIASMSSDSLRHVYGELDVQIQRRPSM
Method in brief: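 Native blood from healthy male volunteers was pumped at 10 mL/min for 5 min through three 37°C chambers over porcine aortic strips (intima removed), at 212 s−1 (low shear) or 1690 s−1 (high shear), then flushed with saline. Tracer was infused at 4.6 ± 0.5 MBq/mL, or 5.5 ± 0.9 MBq/mL with 10 mg/mL iodoacetamide. Strips were scanned by NanoPET/CT; equal thrombus VOIs (kBq/mL) were divided by infused MBq.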

human thrombus = biological target: T2, human thrombus (Homo sapiens, UniProt P00488); experiment: Autoradiography of ex vivo human thrombus sections with blocking; settings: human explanted thrombus sections; 5 μM co-incubated
T2 sequence (P00488 39-732 limits assumed): T1 sequence (P00488 39-732 limits assumed)
Method in brief: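 Paraffin-embedded cross-sections of ex vivo human thrombi (n = 3) were de-paraffinised, rehydrated and incubated 2 h at 37°C with 18F-tracer alone or co-incubated with unlabelled tracer, scrambled peptide or iodoacetamide (each 5 μM), in quadruplicate. Slides were washed twice in phosphate buffer, air-dried and exposed to a phosphor screen. Equal ROIs gave greyscale pixel intensity; %SB = tracer-only minus inhibitor-section activity.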

rodent carotid thrombus = biological target: T3, rodent carotid thrombus (Rattus norvegicus, UniProt O08619); settings: rodent explanted thrombus sections; 5 μM co-incubated
T3 sequence (O08619 39-732 limits assumed): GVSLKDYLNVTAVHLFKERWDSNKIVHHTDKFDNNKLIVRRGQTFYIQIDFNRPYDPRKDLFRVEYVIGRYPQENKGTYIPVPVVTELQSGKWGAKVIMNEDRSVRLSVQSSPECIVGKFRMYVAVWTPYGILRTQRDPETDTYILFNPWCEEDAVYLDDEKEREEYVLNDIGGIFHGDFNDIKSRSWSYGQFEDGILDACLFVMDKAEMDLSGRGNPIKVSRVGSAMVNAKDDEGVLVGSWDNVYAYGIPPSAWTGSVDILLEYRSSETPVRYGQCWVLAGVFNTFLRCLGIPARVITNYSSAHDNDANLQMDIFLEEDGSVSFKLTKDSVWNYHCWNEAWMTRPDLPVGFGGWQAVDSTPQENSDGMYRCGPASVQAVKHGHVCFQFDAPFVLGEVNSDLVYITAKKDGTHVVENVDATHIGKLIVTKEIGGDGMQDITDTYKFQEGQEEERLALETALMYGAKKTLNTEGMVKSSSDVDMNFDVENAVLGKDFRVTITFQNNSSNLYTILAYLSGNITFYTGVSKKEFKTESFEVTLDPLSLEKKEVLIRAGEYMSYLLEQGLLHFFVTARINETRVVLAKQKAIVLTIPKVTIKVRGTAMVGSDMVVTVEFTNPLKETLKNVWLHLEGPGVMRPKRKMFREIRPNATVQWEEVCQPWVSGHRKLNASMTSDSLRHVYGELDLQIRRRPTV
Method in brief: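 Thrombosed left common carotid (ferric chloride model) was harvested from one rat after sacrifice. Sections were de-paraffinised, rehydrated and incubated 2 h at 37°C with 18F-tracer alone or with 5 μM unlabelled tracer, scrambled peptide or iodoacetamide. They were then washed, dried and exposed to a phosphor screen. Greyscale intensity was read in equal ROIs; %SB = tracer-only minus inhibitor sections.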

Q: How did the “Reduction of 18F-ENC2015 thrombus binding” value (Factor XIIIa; high shear thrombi) turn out when `NC(=O)CI` [iodoacetamide, Iodoacetamide] was run?
A: The value was 87%.

Q: And the “Reduction of 18F-ENC2015 thrombus binding” value (Factor XIIIa; low shear thrombi)?
A: The value was 88%.

Q: What about the “Effect on 18F-ENC2015 uptake (autoradiography)” value (human thrombus) of the same molecule?
A: Its value is “no effect”.

Q: What about the “Effect on 18F-ENC2015 uptake (autoradiography)” value (rodent carotid thrombus) of the same molecule?
A: Its value is “no effect”.
